Reference: ChEMBL document CHEMBL4715780, “Biological evaluation of tetracationic compounds based on two 1,4-diazabicyclo[2.2.2]octane moieties connected by different linkers” (Bioorg Med Chem, 2016)

Tests used:
[1] = system: Staphylococcus aureus; experiment: Antibacterial activity against […] Staphylococcus aureus ATCC 25923 assessed as concentration required to inhibit visible growth by CLSI protocol based serial microdilution method; format: functional
[2] = system: Staphylococcus aureus; experiment: Antibacterial activity against […] Staphylococcus aureus ATCC 25923 assessed as bacterial growth inhibition by CLSI protocol based serial microdilution method; format: functional
[3] = system: Enterococcus faecalis; experiment: Antibacterial activity against Enterococcus faecalis ATCC 51299 assessed as concentration required to inhibit visible growth by CLSI protocol based serial microdilution method; format: functional
[4] = system: Enterococcus faecalis; experiment: Antibacterial activity against Enterococcus faecalis ATCC 51299 assessed as bacterial growth inhibition by CLSI protocol based serial microdilution method; format: functional
[5] = system: Pseudomonas aeruginosa; experiment: Antibacterial activity against Pseudomonas aeruginosa ATCC 9027 assessed as concentration required to inhibit visible growth by CLSI protocol based serial microdilution method; format: functional
[6] = system: Pseudomonas aeruginosa; experiment: Antibacterial activity against Pseudomonas aeruginosa ATCC 9027 assessed as bacterial growth inhibition by CLSI protocol based serial microdilution method; format: functional
[7] = system: Escherichia coli; experiment: Antibacterial activity against Escherichia coli ATCC 25922 assessed as concentration required to inhibit visible growth by CLSI protocol based serial microdilution method; format: functional
[8] = system: Escherichia coli; experiment: Antibacterial activity against Escherichia coli ATCC 25922 assessed as bacterial growth inhibition by CLSI protocol based serial microdilution method; format: functional
[9] = system: Salmonella typhimurium; experiment: Antibacterial activity against Salmonella enterica ATCC 14028 assessed as concentration required to inhibit visible growth by CLSI protocol based serial microdilution method; format: functional, Salmonella enterica subsp. enterica serovar Typhimurium
[10] = system: Salmonella typhimurium; experiment: Antibacterial activity against Salmonella enterica ATCC 14028 assessed as bacterial growth inhibition by CLSI protocol based serial microdilution method; format: functional, Salmonella enterica subsp. enterica serovar Typhimurium
[11] = system: Citrobacter freundii; experiment: Antibacterial activity against Citrobacter freundii ATCC 8090 assessed as concentration required to inhibit visible growth by CLSI protocol based serial microdilution method; format: functional
[12] = system: Citrobacter freundii; experiment: Antibacterial activity against Citrobacter freundii ATCC 8090 assessed as bacterial growth inhibition by CLSI protocol based serial microdilution method; format: functional
[13] = system: Proteus vulgaris; experiment: Antibacterial activity against Proteus vulgaris ATCC 6380 assessed as concentration required to inhibit visible growth by CLSI protocol based serial microdilution method; format: functional
[14] = system: Proteus vulgaris; experiment: Antibacterial activity against Proteus vulgaris ATCC 6380 assessed as bacterial growth inhibition by CLSI protocol based serial microdilution method; format: functional
[15] = system: Candida albicans; experiment: Antifungal activity against Candida albicans CEMTC 34 assessed as concentration required to inhibit visible growth by CLSI protocol based serial microdilution method; format: functional
Procedure, shortened: (§1)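 Candida albicans grown in Sabouraud dextrose broth with two-fold serial compound dilutions from water stocks; final inoculum about 5 × 10⁵ CFU/mL. Incubated at 37 °C with orbital shaking (580 rpm). MIC is the lowest concentration preventing growth, by absorbance at 595 nm. MFC is the lowest concentration with no visible growth. Duplicates in two separate experiments.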

[16] = system: Candida albicans; experiment: Antifungal activity against Candida albicans CEMTC 34 assessed as fungal growth inhibition by CLSI protocol based serial microdilution method; format: functional; procedure, shortened: as §1
[17] = Cytotoxicity against human MCF7 cells assessed as reduction in cell viability measured after 24 hrs by MTT assay; format: cell-based
Procedure, shortened: (§2)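 HEK293T or MCF-7 cells in IMDM with 10% FBS, seeded at 20,000 per well and grown overnight. Compounds at […] in fresh medium for 24 h at 37 °C, 5% CO₂. MTT then added for 4 h, precipitate dissolved overnight in SDS-HCl, absorbance read at 570 nm. Viability expressed relative to untreated cells, giving CC₅₀. Duplicate wells, at least two independent repeats.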

[18] = Cytotoxicity against HEK293T cells assessed as reduction in cell viability measured after 24 hrs by MTT assay; format: cell-based, HEK-293T; conditions: human; procedure, shortened: as §2
[19] = Selectivity index, ratio of CC50 for HEK293T cells assessed as reduction in cell viability measured after 24 hrs by MTT assay to MIC for Staphylococcus aureus ATCC 25923 assessed as bacterial growth inhibition by CLSI protocol based serial microdilution method; format: toxicity; conditions: human, read-out: Selectivity Index
[20] = Selectivity index, ratio of CC50 for HEK293T cells assessed as reduction in cell viability measured after 24 hrs by MTT assay to MIC for Enterococcus faecalis ATCC 51299 assessed as bacterial growth inhibition by CLSI protocol based serial microdilution method; format: toxicity; conditions: human, read-out: Selectivity Index
[21] = Selectivity index, ratio of CC50 for HEK293T cells assessed as reduction in cell viability measured after 24 hrs by MTT assay to MIC for Pseudomonas aeruginosa ATCC 9027 assessed as bacterial growth inhibition by CLSI protocol based serial microdilution method; format: toxicity; conditions: human, read-out: Selectivity Index
[22] = Selectivity index, ratio of CC50 for HEK293T cells assessed as reduction in cell viability measured after 24 hrs by MTT assay to MIC for Escherichia coli ATCC 25922 assessed as bacterial growth inhibition by CLSI protocol based serial microdilution method; format: toxicity; conditions: human, read-out: Selectivity Index
[23] = Selectivity index, ratio of CC50 for HEK293T cells assessed as reduction in cell viability measured after 24 hrs by MTT assay to MIC for Citrobacter freundii ATCC 8090 assessed as bacterial growth inhibition by CLSI protocol based serial microdilution method; format: toxicity; conditions: human, read-out: Selectivity Index
[24] = Selectivity index, ratio of CC50 for HEK293T cells assessed as reduction in cell viability measured after 24 hrs by MTT assay to MIC for Proteus vulgaris ATCC 6380 assessed as bacterial growth inhibition by CLSI protocol based serial microdilution method; format: toxicity; conditions: human, read-out: Selectivity Index
[25] = Selectivity index, ratio of CC50 for HEK293T cells assessed as reduction in cell viability measured after 24 hrs by MTT assay to MIC for Candida albicans CEMTC 34 assessed as bacterial growth inhibition by CLSI protocol based serial microdilution method; format: toxicity; conditions: human, read-out: Selectivity Index
Procedure, shortened: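 SI = CC₅₀ (HEK293T) / MIC. HEK293T cells were seeded at 20,000/well overnight, then exposed to 10–250 µg/mL in IMDM with 10% FBS for 24 h. MTT was added for 4 h, solubilised with SDS-HCl, and read at 570 nm; duplicates, ≥2 independent runs. MIC came from two-fold dilutions in Sabouraud dextrose broth at ~5 × 10⁵ CFU/mL, 37 °C with shaking, read at 595 nm, in duplicate.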

[26] = system: Influenza A virus; experiment: Antiviral activity against Influenza A virus (A/Puerto Rico/8/34 (H1N1) infected in MDCK cells assessed as decrease in viral titer preincubated for 1 hr followed by viral infection and cultivated for 48 hrs followed by supernatant transferred to chicken erythrocyte for 1 hr followed by measuring ability to cause positive hemagglutination; format: functional, organism-based; conditions: A/Puerto Rico/8/1934(H1N1)
Procedure, shortened: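 MDCK monolayers in MEM were pre-incubated with compound for 1 h at 37 °C, then infected with 10-fold virus dilutions (10⁻¹–10⁻⁶) and held 48 h at 37 °C, 5% CO₂. Supernatant was mixed with an equal volume of 1% chicken erythrocytes, 60 min at room temperature. Titre was taken from the highest dilution giving full agglutination (log₁₀ EID₅₀). Triplicate per concentration.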

[27] = Cytotoxicity against MDCK cells assessed as cell death incubated for 48 hrs by MTT assay; format: cell-based, Canis lupus familiaris; conditions: dog
[28] = Selectivity index, ratio of CC50 for MDCK cells to EC50 for Influenza A virus (A/Puerto Rico/8/34 (H1N1)) infected in MDCK cells; format: toxicity, cell-based; conditions: dog, read-out: Ratio CC50/EC50
Procedure, shortened: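 Ratio of CC₅₀ to EC₅₀, both in MDCK cells, with cytotoxicity run in parallel with the antiviral assay. EC₅₀ is the concentration halving virus production (0.3 log₁₀ EID₅₀ titre drop). It was obtained after 1 h compound pre-incubation, infection, 48 h at 37 °C, and hemagglutination read-out with 1% chicken erythrocytes.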

[29] = Selectivity index, ratio of CC50 for HEK293T cells assessed as reduction in cell viability measured after 24 hrs by MTT assay to MIC for Salmonella enterica ATCC 14028 assessed as bacterial growth inhibition by CLSI protocol based serial microdilution method; format: toxicity; conditions: human, read-out: Selectivity Index

SMILES: CCCCCCCCCCCC[N+]12CC[N+](CCCC[N+]34CC[N+](CCCCCCCCCCCC)(CC3)CC4)(CC1)CC2
- MBC [1]: 1.2 µg/mL
- MIC [2]: 0.6 µg/mL
- MBC [3]: 1.6 µg/mL
- MIC [4]: 1.6 µg/mL
- MBC [5]: 3.1 µg/mL
- MIC [6]: 1.6 µg/mL
- MBC [7]: 3.1 µg/mL
- MIC [8]: 1.6 µg/mL
- MBC [9]: 3.1 µg/mL
- MIC [10]: 1.6 µg/mL
- MBC [11]: 1.6 µg/mL
- MIC [12]: 1.6 µg/mL
- MBC [13]: > 100 µg/mL
- MIC [14]: 25 µg/mL
- MFC [15]: 6.3 µg/mL
- MIC [16]: 6.3 µg/mL
- CC50 at 24 h [17]: 4 µg/mL
- CC50 at 24 h [18]: 4 µg/mL
- selectivity ratio at 24 h [19]: 7
- selectivity ratio at 24 h [20]: 3
- selectivity ratio at 24 h [21]: 3
- selectivity ratio at 24 h [22]: 3
- selectivity ratio at 24 h [23]: 3
- selectivity ratio at 24 h [24]: < 1
- selectivity ratio at 24 h [25]: < 1
- EC50 [26]: > 3 µg/mL
- CC50 at 48 h [27]: 6.8 µg/mL
- selectivity ratio [28]: < 2
- selectivity ratio at 24 h [29]: 3

SMILES: CCCCCCCCCCCC[N+]12CC[N+](Cc3cccc(C[N+]45CC[N+](CCCCCCCCCCCC)(CC4)CC5)c3)(CC1)CC2
- MBC [1]: 1.6 µg/mL
- MIC [2]: 0.6 µg/mL
- MBC [3]: 1.6 µg/mL
- MIC [4]: 1.6 µg/mL
- MBC [5]: 3.1 µg/mL
- MIC [6]: 1.6 µg/mL
- MBC [7]: 3.1 µg/mL
- MIC [8]: 1.6 µg/mL
- MBC [9]: 3.1 µg/mL
- MIC [10]: 1.6 µg/mL
- MBC [11]: 3.1 µg/mL
- MIC [12]: 1.6 µg/mL
- MBC [13]: 25 µg/mL
- MIC [14]: 25 µg/mL
- MFC [15]: 12.5 µg/mL
- MIC [16]: 12.5 µg/mL
- CC50 at 24 h [17]: 17 µg/mL
- CC50 at 24 h [18]: 16 µg/mL
- selectivity ratio at 24 h [19]: 27
- selectivity ratio at 24 h [20]: 10
- selectivity ratio at 24 h [21]: 10
- selectivity ratio at 24 h [22]: 10
- selectivity ratio at 24 h [23]: 10
- selectivity ratio at 24 h [24]: < 1
- selectivity ratio at 24 h [25]: 1
- EC50 [26]: 1.3 µg/mL
- CC50 at 48 h [27]: 8.4 µg/mL
- selectivity ratio [28]: 6
- selectivity ratio at 24 h [29]: 10
